# Data taken from article PMC12096016 (Protein Science : A Publication of the Protein Society, 2025).
# Numbering of substitutions follows the chain as printed. “Also recorded” adds a separate entry of the source.
# Legend:
# [1] = target: T1, apo‐EntB (wild‐type EntB) (Escherichia coli, UniProt P0ADI4); test: Fluorescence anisotropy binding assay, wild-type EntB
# T1 sequence (P0ADI4 1-285): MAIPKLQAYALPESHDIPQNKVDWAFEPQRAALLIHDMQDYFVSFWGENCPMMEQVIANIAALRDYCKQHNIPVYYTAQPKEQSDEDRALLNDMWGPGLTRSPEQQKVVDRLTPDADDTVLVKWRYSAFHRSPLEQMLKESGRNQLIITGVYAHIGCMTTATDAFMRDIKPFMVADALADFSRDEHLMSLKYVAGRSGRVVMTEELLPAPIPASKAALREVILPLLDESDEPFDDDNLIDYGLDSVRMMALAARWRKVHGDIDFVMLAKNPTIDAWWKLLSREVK
# Outline: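 The test compound was held at 2 μM and purified protein was titrated in. Buffer was 50 mM HEPES pH 8.0, 150 mM NaCl, 1 mM TCEP, with 10 min preincubation at RT. Anisotropy was read at 21°C (ex 315 nm, em 437 nm, 10 nm slits), G-factor corrected, in triplicate. Apparent KD came from a one-site total-binding fit.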
# [2] = target: T2, EntB R196A isochorismatase (Escherichia coli, UniProt P0ADI4, R196A); test: EntB‐LDH coupled isochorismatase activity assay, EntB R196A; format: biochemical
# T2 sequence (P0ADI4 1-285 R196A): T1 sequence (P0ADI4 1-285) with R196A
# Outline: (§1)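 His-tagged EntB (pCA24N, E. coli AG-1, IMAC-purified) at 0.10 μM was preincubated 10 min at RT with 1.50 unit/mL LDH and 350 μM NADH in 50 mM HEPES pH 8.0, 150 mM NaCl, 1 mM TCEP. Substrate was a ~3:2 chorismate:isochorismate mix made with EntC and 5 mM MgCl2 on ice for 20 min, then filtered. It was added at 6.2–73.9 μM, and OD340 loss was followed at 21°C. Test compound was at 0, 100, 250 or 400 μM. Km and Vmax came from Michaelis–Menten fits, and Ki from an Eadie–Hofstee slope replot.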
# [3] = target: T3, EntB‐driven EntC reaction (Escherichia coli, UniProt P0ADI4); test: Isothermal titration microcalorimetry of the EntC–EntB coupled reaction; format: biochemical; details: 313 nM EntC, 1293 nM EntB, 0, 250, 500 μM DHB, 30°C
# T3 sequence (P0ADI4 1-285): T1 sequence (P0ADI4 1-285)
# Outline: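 The sample cell held 313 nM EntC with or without EntB (162–2587 nM). Two injections of 79 μM chorismate were given 10 min apart, stirring at 300 RPM. Integrated heats were corrected for buffer injection and chorismate dilution heats.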
# [4] = target: T4, EntB variant R196A (Escherichia coli, UniProt P0ADI4, R196A); test: Fluorescence anisotropy binding assay, EntB R196A; details: EntB R196A titrated into 2.00 μM 2,3‐DHB; apparent K D not determinable (no saturation)
# T4 sequence (P0ADI4 1-285 R196A): T1 sequence (P0ADI4 1-285) with R196A
# [5] = test system: EntB; details: compared with 2,5‐DHB and 3,5‐DHB; ref Khalil & Pawelek, 2009; cited from earlier work
# [6] = target: T5, wild‐type EntB isochorismatase (Escherichia coli, UniProt P0ADI4); test: EntB‐LDH coupled isochorismatase activity assay, wild-type EntB; format: biochemical; details: for Isochorismate apparent K m / V max: 0.1 μM EntB
# T5 sequence (P0ADI4 1-285): T1 sequence (P0ADI4 1-285)
# Outline: as §1
compound,measurement,setting,value
"O=C(O)c1cccc(O)c1O [2,3‐DHB, 2,3‐dihydroxybenzoic acid]",Kd,[1],8.95 µM
same,IC50,[2],692 µM
same,effect on heat evolution (integrated reaction heats),[3],suppression of integrated reaction heats; also recorded: heat evolution decreased in a DHB‐dependent manner
same,affinity relative to wild‐type EntB,[4],much lower affinity than wild‐type EntB
same,quenching of EntB intrinsic fluorescence,[5],able to specifically quench EntB fluorescence; also recorded: most strongly quenched
same,IC50,[6],360 µM
same,Isochorismate apparent K m,"[6]; 100 μM 2,3‐DHB",16.24 ± 1.57 µM
same,V max,"[6]; 100 μM 2,3‐DHB",5.25 ± 0.17 µM/min
same,Isochorismate apparent K m,"[6]; 250 μM 2,3‐DHB",22.12 ± 3.25 µM
same,V max,"[6]; 250 μM 2,3‐DHB",4.99 ± 0.52 µM/min
same,Isochorismate apparent K m,"[6]; 400 μM 2,3‐DHB",32.55 ± 0.23 µM
same,V max,"[6]; 400 μM 2,3‐DHB",5.33 ± 0.05 µM/min
same,mode of inhibition,"[6]; Eadie–Hofstee plot, linear fits converge at the ordinate",competitive inhibition
